Test results as given in ChEMBL document CHEMBL4706701, “Synthesis and biological activity of selenopsammaplin A and its analogues as antitumor agents with DOT1L inhibitory activity” (Bioorg Med Chem, 2021).
pIC50: −log10 of the molar value. Activity calls are given as the source filed them. No cut-off for these calls is given here.

How the values were obtained:
[1] = system: SNU-638; assay: Cytotoxicity against human SNU-638 cells assessed as reduction in cell viability by SRB assay; format: functional, cell-based
Summary of the method: (§1)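 Cells seeded in 96-well plates and exposed to compounds for the stated times. Zero-day controls were incubated 30 min. Cells were fixed and stained with 0.4% SRB in 1% acetic acid, and bound dye was dissolved in 10 mM Tris (pH 10.0). A515 was read, and IC50 was calculated by non-linear regression.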

[2] = system: A549; assay: Cytotoxicity against human A549 cells assessed as reduction in cell viability by SRB assay; format: functional, cell-based; summary of the method: as §1
[3] = system: MDA-MB-231; assay: Cytotoxicity against human MDA-MB-231 cells assessed as reduction in cell viability by SRB assay; format: functional, cell-based; summary of the method: as §1
[4] = molecular target: Histone-lysine N-methyltransferase, H3 lysine-79 specific (Homo sapiens) (UniProt Q8TEK3); assay: Inhibition of DOT1L in human MDA-MB-231 cells assessed as down regulation of H3K79me2 expression at 200 nM by Western blot analysis; format: cell-based
Histone-lysine N-methyltransferase, H3 lysine-79 specific (Homo sapiens), sequence (Q8TEK3 whole entry, looked up, the tested form may be a part): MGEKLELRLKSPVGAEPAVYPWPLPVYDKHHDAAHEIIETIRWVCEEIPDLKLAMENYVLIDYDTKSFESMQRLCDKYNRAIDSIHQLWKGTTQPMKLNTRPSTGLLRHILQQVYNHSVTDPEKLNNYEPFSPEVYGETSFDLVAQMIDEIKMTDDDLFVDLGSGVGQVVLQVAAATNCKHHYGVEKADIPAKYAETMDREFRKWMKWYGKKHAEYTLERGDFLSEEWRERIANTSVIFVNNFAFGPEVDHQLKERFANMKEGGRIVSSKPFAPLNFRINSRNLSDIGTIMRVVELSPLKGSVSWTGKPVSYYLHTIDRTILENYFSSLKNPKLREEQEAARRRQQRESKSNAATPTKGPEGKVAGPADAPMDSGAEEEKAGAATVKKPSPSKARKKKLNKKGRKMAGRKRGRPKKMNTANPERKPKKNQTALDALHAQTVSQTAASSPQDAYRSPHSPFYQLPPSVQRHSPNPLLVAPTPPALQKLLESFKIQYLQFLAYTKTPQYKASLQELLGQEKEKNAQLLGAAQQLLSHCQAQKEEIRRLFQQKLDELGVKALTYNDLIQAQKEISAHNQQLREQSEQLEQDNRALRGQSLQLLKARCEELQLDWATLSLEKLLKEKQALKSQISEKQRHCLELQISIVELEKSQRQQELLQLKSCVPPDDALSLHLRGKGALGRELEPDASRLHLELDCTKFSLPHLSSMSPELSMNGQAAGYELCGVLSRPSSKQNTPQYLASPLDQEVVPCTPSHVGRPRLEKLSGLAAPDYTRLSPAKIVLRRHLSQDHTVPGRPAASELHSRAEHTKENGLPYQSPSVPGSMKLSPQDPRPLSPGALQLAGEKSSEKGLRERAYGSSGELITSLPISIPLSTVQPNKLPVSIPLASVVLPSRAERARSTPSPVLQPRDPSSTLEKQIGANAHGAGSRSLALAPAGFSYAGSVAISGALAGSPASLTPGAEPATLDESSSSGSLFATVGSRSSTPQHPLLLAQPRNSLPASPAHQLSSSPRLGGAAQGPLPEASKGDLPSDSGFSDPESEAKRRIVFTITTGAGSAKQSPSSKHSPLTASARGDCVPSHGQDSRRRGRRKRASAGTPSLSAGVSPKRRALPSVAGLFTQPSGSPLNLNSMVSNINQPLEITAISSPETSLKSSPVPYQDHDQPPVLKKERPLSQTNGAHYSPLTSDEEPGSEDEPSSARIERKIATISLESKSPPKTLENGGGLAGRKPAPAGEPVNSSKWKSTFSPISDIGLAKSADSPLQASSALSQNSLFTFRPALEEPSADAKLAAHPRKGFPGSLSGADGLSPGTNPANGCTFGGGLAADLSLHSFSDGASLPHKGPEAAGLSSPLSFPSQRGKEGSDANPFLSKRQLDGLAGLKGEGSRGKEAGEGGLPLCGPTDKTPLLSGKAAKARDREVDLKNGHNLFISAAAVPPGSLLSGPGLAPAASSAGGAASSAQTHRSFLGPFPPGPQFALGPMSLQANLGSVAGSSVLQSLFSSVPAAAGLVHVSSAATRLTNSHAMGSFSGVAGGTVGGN
Summary of the method: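 MDA-MB-231 lysates were made in 2× SDS sample buffer with vanadate and fluoride. 5-20 μg protein was run on 8–15% SDS-PAGE and blotted to PVDF. Membranes were blocked in 5% BSA, probed for H3K79me2 with total histone H3, and detected by ECL. Mean ± SD (n = 3), representative of three separate experiments.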

[5] = system: HCT-116; assay: Cytotoxicity against human HCT-116 cells assessed as reduction in cell viability by SRB assay; format: functional, cell-based; summary of the method: as §1
[6] = system: SK-HEP1; assay: Cytotoxicity against human SK-HEP1 cells assessed as reduction in cell viability by SRB assay; format: functional, cell-based; summary of the method: as §1
[7] = molecular target: Histone-lysine N-methyltransferase, H3 lysine-79 specific (Homo sapiens) (UniProt Q8TEK3); assay: Inhibition of human N-terminal GST-tagged DOT1L (2 to 416 residues) expressed in Escherichia coli at 200 nM using DOT1L substrate measured after 2 hrs in presence of SAM by ELISA
Summary of the method: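 Cell-free DOT1L enzyme activity assay using 500 ng DOT1L per well. Compound was incubated 2 h before read-out. EPZ-5676 (100 nM) was the positive control. Mean ± SD (n = 3), representative of three separate experiments.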

[8] = molecular target: Histone-lysine N-methyltransferase, H3 lysine-79 specific (Homo sapiens) (UniProt Q8TEK3); assay: Inhibition of DOT1L in human MDA-MB-231 cells assessed as effect on H3K36 methylation at 200 nM by Western blot analysis; format: cell-based
Summary of the method: (§2)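 MDA-MB-231 cell lysates in 2× SDS buffer, protein by BCA; 5–20 μg on 8–15% SDS-PAGE, transferred to PVDF, BSA-blocked and probed with antibodies to H3K4me2, H3K27me2, H3K36me2, H3K79me2 and total histone H3; ECL detection. Mean ± SD (n = 3), three separate experiments.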

[9] = system: MDA-MB-231; assay: Antiinvasive activity in human MDA-MB-231 cells assessed as reduction in cell invasion through matrigel-coated chamber at 400 nM after 24 hrs by diff-quik staining based microscopic analysis; format: functional
Summary of the method: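 MDA-MB-231 cells pretreated with compound (50–400 nM) for 24 h, harvested into serum-free medium and plated at 0.5–1 × 10⁶ cells/chamber on transwell inserts (8 μm pores) coated with type I collagen and 1:20 Matrigel/PBS; 30% FBS medium as chemoattractant below. After 24 h, invaded cells fixed, Diff-Quik stained, counted in 5 random fields at 200×; three separate experiments.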

[10] = molecular target: Histone-lysine N-methyltransferase, H3 lysine-79 specific (Homo sapiens) (UniProt Q8TEK3); assay: Inhibition of DOT1L in human MDA-MB-231 cells assessed as effect on H3K4 methylation at 200 nM by Western blot analysis; format: cell-based; summary of the method: as §2
[11] = molecular target: Histone-lysine N-methyltransferase, H3 lysine-79 specific (Homo sapiens) (UniProt Q8TEK3); assay: Inhibition of DOT1L in human MDA-MB-231 cells assessed as effect on H3K27 methylation at 200 nM by Western blot analysis; format: cell-based; summary of the method: as §2
[12] = molecular target: Histone-lysine N-methyltransferase, H3 lysine-79 specific (Homo sapiens) (UniProt Q8TEK3); assay: Inhibition of DOT1L in human MDA-MB-231 cells assessed as effect on histone H3 methylation at 200 nM by Western blot analysis; format: cell-based; summary of the method: as §2
[13] = system: MDA-MB-231; assay: Antimigratory activity in human MDA-MB-231 cells assessed as suppression of wound closure at 400 nM after 24 hrs by microscopic analysis; format: functional, cell-based
Summary of the method: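 MDA-MB-231 monolayers at 80–90% confluence scratched with a pipette tip, washed with PBS, then kept 24 h in medium with 1% FBS plus compound at various concentrations. Wounds photographed at 0 and 24 h; area measured by image analysis and expressed as wound healing (%) relative to the 0 h area. Mean ± SD (n = 3), three separate experiments.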

Row | inhibition [8] | inhibition [10] | inhibition [11] | inhibition [12] | SMILES | pIC50 [1] | pIC50 [2] | pIC50 [3] | H3K79me2 downregulation (active/not active) [4] | pIC50 [5] | pIC50 [6] | inhibition [7] | Activity [9] | Activity [13]
1 | – | – | – | – | O=C(NCC[Se][Se]CCNC(=O)/C(Cc1ccc(Cl)c(Cl)c1)=N/O)/C(Cc1ccc(Cl)c(Cl)c1)=N/O | 6.74 | 6.55 | 6.60 | Active | 6.28 | 6.49 | – | – | –
2 | – | – | – | – | COc1cc([C@@H]2c3cc4c(cc3[C@@H](O[C@@H]3O[C@@H]5CO[C@@H](C)O[C@H]5[C@H](O)[C@H]3O)[C@H]3COC(=O)[C@H]23)OCO4)cc(OC)c1O [ETOPOSIDE] | 6.70 | – | 5.06 | – | 5.92 | 6.40 | – | – | –
3 | – | – | – | – | O=C(NCC[Se][Se]CCNC(=O)/C(Cc1ccc(Cl)cc1)=N/O)/C(Cc1ccc(Cl)cc1)=N/O | 6.66 | 6.60 | 6.48 | Active | 6.55 | 6.48 | – | – | –
4 | – | – | – | – | O=C(NCC[Se][Se]CCNC(=O)/C(Cc1ccc(F)cc1)=N/O)/C(Cc1ccc(F)cc1)=N/O | 7.15 | 7.00 | 6.89 | – | 6.96 | 6.85 | – | – | –
5 | – | – | – | – | O=C(NCC[Se][Se]CCNC(=O)/C(Cc1ccc(F)c(F)c1)=N/O)/C(Cc1ccc(F)c(F)c1)=N/O | 7.30 | 6.48 | 6.38 | Active | 6.74 | 6.57 | – | – | –
6 | – | – | – | – | O=C(NCC[Se][Se]CCNC(=O)/C(Cc1ccc([N+](=O)[O-])cc1)=N/O)/C(Cc1ccc([N+](=O)[O-])cc1)=N/O | 7.22 | 7.05 | 7.05 | Active | 7.05 | 6.77 | Active | – | –
7 | inactive | inactive | inactive | inactive | O=C(NCCSSCCNC(=O)/C(Cc1ccc(O)c(Br)c1)=N/O)/C(Cc1ccc(O)c(Br)c1)=N/O [PSAMMAPLIN A] | 6.25 | 5.75 | 5.88 | – | 6.21 | 5.89 | inactive | inactive | inactive
8 | – | – | – | – | O=C(NCC[Se][Se]CCNC(=O)/C(Cc1ccc2ccccc2c1)=N/O)/C(Cc1ccc2ccccc2c1)=N/O | 6.57 | 6.42 | 6.72 | inactive | 6.92 | 6.77 | – | – | –
